# ChEMBL document CHEMBL1142901, “Design and synthesis of pyrimido[4,5-b][1,4]benzothiazine derivatives, as potent 15-lipoxygenase inhibitors” (Bioorg Med Chem, 2007)
# pIC50: −log10 of the molar value.
# How the values were obtained:
# [1] = Inhibition of soybean 15-lipoxygenase; design: species or system Glycine max
# Method in brief: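 Soybean 15-lipoxygenase (final 167 U/mL, kept on ice) in 0.2 M borate buffer pH 9.00 with linoleic acid (134 µM) substrate. Activity followed as absorbance increase at 234 nm from 30 to 90 s after enzyme addition. Compounds added in ethanol (final 1%); ethanol-only uninhibited controls measured at regular intervals. IC50 by linear interpolation between points around 50% activity.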
# [2] = Partition co-efficient, log P of the compound; format: physicochemical; conditions: octanol/water
SMILES,pIC50 [1],logP [2]
Cc1nc(N2CCCC2)nc2c1Nc1ccccc1S2,4.32,2.49
CCN1CCN(c2nc(C)c3c(n2)Sc2ccccc2N3)CC1,4.47,2.19
Cc1nc(N2CCOCC2)nc2c1Nc1ccccc1S2,4.28,1.7
Cc1nc(N2CCC(O)CC2)nc2c1Nc1ccccc1S2,< 3.70,1.95
Cc1nc(N2CCN(c3ccccc3)CC2)nc2c1Nc1ccccc1S2,< 3.70,3.15

# More lines, now with the values ahead:
pIC50 [1],logP [2],SMILES
4.12,2.98,Cc1nc(N2CCC(C)CC2)nc2c1Nc1ccccc1S2
4.24,2.74,Cc1nc(N2CCCCC2)nc2c1Nc1ccccc1S2
4.74,1.95,Cc1nc(N2CCN(C)CC2)nc2c1Nc1ccccc1S2
